Results gathered from unrelated publications.
Lines come from different studies, so protocols differ.
Effect on: cell growth or viability

For `O=C(N[C@@H](Cc1ccccc1)C(=O)c1noc(-c2ccccc2)n1)[C@H](Cc1ccccc1)NC(=O)N1CCOCC1`, the CC50 was > 64 µM (MRC-5 SV2).
The IC50 of `O=C(/C=C/c1ccc(O)c(O)c1)O[C@@H]1C[C@](O)(C(=O)O)C[C@@H](O)[C@H]1O` is reported as 91.2 µM (WI-38; WST-1; 48 h).
For `COc1cccc2c1C(=O)c1c(O)c3c(c(O)c1C2=O)C[C@@](O)(C(=O)CO)C[C@@H]3O[C@H]1C[C@H](N)[C@H](O)[C@H](C)O1`, the viability was 7.8% (WI-38; MTT; 100 µM; 24 h).
`C[Si](C)(C)c1cc(C(=O)[C@H](Cc2ccccc2)NC(=O)[C@H](Cc2ccccc2)NC(=O)N2CCOCC2)no1` (mixture of isomers) gave a CC50 of > 64 µM (MRC-5 SV2).
`N=C(N)c1ccc(OCCCCCOc2ccc(C(=N)N)cc2)cc1` gave a CC50 of > 20 µM (HaCaT; MTS; 24 h).
`O=C(N[C@@H](Cc1ccccc1)C(=O)c1c[nH]nn1)[C@H](Cc1ccccc1)NC(=O)N1CCOCC1` gave a CC50 of > 64 µM (MRC-5 SV2).
`O=c1c(O)c(-c2ccc(O)cc2)oc2cc(O)cc(O)c12` has an IC50 of 95.4 µM (WI-38; WST-1; 48 h).
The CC50 of `O=C(N[C@@H](Cc1ccccc1)C(=O)c1cc(-c2ccccc2)on1)[C@H](Cc1ccccc1)NC(=O)N1CCOCC1` (single isomer, unassigned) is reported as > 64 µM (MRC-5 SV2).
For `CCOC(=O)C(C(C)=O)=C1Sc2nc3ccc(S(=O)(=O)N4CCCC4)cc3nc2S1`, the viability was 60.1% (WI-38; MTT; 25 µM; 24 h).
`Nc1ncnc2c1ncn2[C@@H]1O[C@H](CO)[C@@H](O)[C@H]1O` has an IC50 of 131 µM (WI-38; WST-1; 48 h).
For `CCOC(=O)c1c(C)ncn1CC(c1cn(C)c2ccc([N+](=O)[O-])cc12)c1cn(C)c2ccc([N+](=O)[O-])cc12`, the CC50 was > 20 µM (HaCaT; MTS; 24 h).
`O=c1c(O)c(-c2ccc(O)c(O)c2)oc2cc(O)cc(O)c12` gave an IC50 of 87.6 µM (WI-38; WST-1; 48 h).
`COC(=O)c1c(C)ncn1CC(c1c[nH]c2ccc(C)cc12)c1c[nH]c2ccc(C)cc12` gave a CC50 of > 20 µM (HaCaT; MTS; 24 h).
`CC(=O)O[C@@H]1c2c(ccc3ccc(=O)oc23)OC(C)(C)[C@@H]1OC(=O)C1(C)OC1C` (stereo partly drawn) gave an IC50 of 99.6 µM (WI-38; WST-1).
With `O=C(N[C@@H](Cc1ccccc1)C(=O)c1nc2ccccc2s1)[C@H](Cc1ccccc1)NC(=O)N1CCOCC1` the CC50 was > 64 µM (MRC-5 SV2).
`O=Cc1ccc(CO)o1` has an IC50 of 78.3 µM (WI-38; WST-1; 48 h).
For `O=C(N[C@@H](Cc1ccccc1)C(=O)c1cc(-c2ccccc2)no1)[C@H](Cc1ccccc1)NC(=O)N1CCOCC1` (mixture of isomers), the CC50 was > 64 µM (MRC-5 SV2).
The viability of `N#CC(C(=O)Nc1cccc(C(F)(F)F)c1)=C1Sc2nc3ccc(S(=O)(=O)N4CCCC4)cc3nc2S1` is reported as 55.4% (WI-38; MTT; 50 µM; 24 h).
`CC(=O)OC1c2c(ccc3ccc(=O)oc23)OC(C)(C)C1OC(=O)C(C)(O)C(C)O` (stereo not drawn) gave an IC50 of 89.6 µM (WI-38; WST-1).
`COC(=O)c1c(C)ncn1CC(c1cn(C)c2ccccc12)c1cn(C)c2ccccc12` gave a CC50 of > 20 µM (HaCaT; MTS; 24 h).
With `O=C1CCCCC1=C1Sc2nc3ccc(S(=O)(=O)N4CCCC4)cc3nc2S1` the viability was 100% (WI-38; MTT; 3.125 µM; 24 h).
